We go through 30 compounds from ChEMBL document CHEMBL4145676, “Mathematical and Structural Characterization of Strong Nonadditive Structure-Activity Relationship Caused by Protein Conformational Changes” (J Med Chem, 2018).

The nature of the assay: Inhibition of GST tagged PDE2 (unknown origin) assessed as reduction in FAM-cAMP hydrolysis pre-incubated for 5 mins before FAM-cAMP addition and measured after 30 mins by IMAP assay. On the set-up: species or system Homo sapiens. In short, it runs like this:
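Compound added from 1 mM DMSO stock, 5 min at rt. FAM-cAMP then added at 200 nM final, 30 min at rt. Stopped with IMAP Tb binding reagent, 1 h at rt. Plate reader read-out gives pIC50, run in quadruplicate.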
Take `Cc1nc2ccc(C(=O)NCC(C)C)cc2n2c(-c3cc(OC(C)C)ccc3Cl)nnc12`: the pIC50 – broadly, the negative decadic logarithm of the IC50, by convention in mol/L – turned out to be 8.93.

On to `Cc1nc2ccc(C(=O)NC34CC5CC(CC(C5)C3)C4)cc2n2c(-c3cc(F)ccc3Cl)nnc12`, for which the pIC50 is reported as 9.58.

`Cc1nc2ccc(C(=O)NC(C)(C)C)cc2n2c(-c3cc(OCC(C)C)ccc3Cl)nnc12`: the pIC50 is recorded as 8.75.

In the case of `COc1ccc(Cl)c(-c2nnc3c(C)nc4ccc(C(=O)NC(C)(C)C)cc4n23)c1`, the pIC50 came to 9.

For `Cc1nc2ccc(C(=O)NC34CC5CC(CC(C5)C3)C4)cc2n2c(-c3cc(OC(C)C)ccc3Cl)nnc12`, the pIC50 worked out at 7.94.

Regarding `Cc1nc2ccc(C(=O)NCC(C)C)cc2n2c(-c3cc(F)ccc3Cl)nnc12`, the pIC50 was found to be 9.37.

For the compound `Cc1nc2ccc(C(=O)NCC(C)C)cc2n2c(-c3ccccc3Cl)nnc12`, the pIC50 was determined as 9.52.

Turning to `Cc1nc2ccc(C(=O)NC(C)(C)C)cc2n2c(-c3cc(OC(C)C)ccc3Cl)nnc12`, the pIC50 is 8.3.

Consider `Cc1nc2ccc(C(=O)NC34CC5CC(CC(C5)C3)C4)cc2n2c(-c3cc(OC(C)(C)C)ccc3Cl)nnc12`, for which the pIC50 came out at 7.58.

Consider `Cc1nc2ccc(C(=O)NCC(C)C)cc2n2c(-c3cc(OCC(C)C)ccc3Cl)nnc12`, for which the pIC50 is listed as 9.29.

Take `Cc1nc2ccc(C(=O)NC(C)C)cc2n2c(-c3ccccc3Cl)nnc12`: the pIC50 came out at 9.57.

As to `Cc1nc2ccc(C(=O)NC(C)(C)C)cc2n2c(-c3cc(F)ccc3Cl)nnc12`, the pIC50 amounted to 9.3.

As for `Cc1nc2ccc(C(=O)NC(C)C)cc2n2c(-c3cc(OC(C)(C)C)ccc3Cl)nnc12`, the pIC50 was 9.1.

As to `COc1ccc(Cl)c(-c2nnc3c(C)nc4ccc(C(=O)NC56CC7CC(CC(C7)C5)C6)cc4n23)c1`, the pIC50 was 9.49.

Consider `Cc1nc2ccc(C(=O)NC(C)C)cc2n2c(-c3cc(F)ccc3Cl)nnc12`, for which the pIC50 turned out to be 9.17.

Regarding `CNC(=O)c1ccc2nc(C)c3nnc(-c4cc(OC(C)C)ccc4Cl)n3c2c1`, the pIC50 came to 9.16.

Take `Cc1nc2ccc(C(=O)NC(C)(C)C)cc2n2c(-c3cc(OC(C)(C)C)ccc3Cl)nnc12`: the pIC50 amounted to 8.35.

As for `CNC(=O)c1ccc2nc(C)c3nnc(-c4ccccc4Cl)n3c2c1`, the pIC50 stood at 8.55.

Turning to `Cc1nc2ccc(C(=O)NC34CC5CC(CC(C5)C3)C4)cc2n2c(-c3ccccc3Cl)nnc12`, the negative-log IC50 (pIC50) is listed as 9.77.

For `Cc1nc2ccc(C(=O)NC(C)(C)C)cc2n2c(-c3ccccc3Cl)nnc12`, the pIC50 was 9.47.

`Cc1nc2ccc(C(=O)NC(C)C)cc2n2c(-c3cc(OCC(C)C)ccc3Cl)nnc12`: the negative-log IC50 (pIC50) is 9.46.

Take `CNC(=O)c1ccc2nc(C)c3nnc(-c4cc(F)ccc4Cl)n3c2c1`: the pIC50 was 8.69.

Regarding `Cc1nc2ccc(C(=O)NCC(C)C)cc2n2c(-c3cc(OC(C)(C)C)ccc3Cl)nnc12`, the pIC50 is 8.88.

With `COc1ccc(Cl)c(-c2nnc3c(C)nc4ccc(C(=O)NC(C)C)cc4n23)c1`, the pIC50 was 8.96.

`CNC(=O)c1ccc2nc(C)c3nnc(-c4cc(OC)ccc4Cl)n3c2c1`: the pIC50 was 8.74.

As for `Cc1nc2ccc(C(=O)NC(C)C)cc2n2c(-c3cc(OC(C)C)ccc3Cl)nnc12`, the pIC50 came out at 8.99.

For `CNC(=O)c1ccc2nc(C)c3nnc(-c4cc(OC(C)(C)C)ccc4Cl)n3c2c1`, the pIC50 was 9.16.

As to `Cc1nc2ccc(C(=O)NC34CC5CC(CC(C5)C3)C4)cc2n2c(-c3cc(OCC(C)C)ccc3Cl)nnc12`, the pIC50 is on record as 7.74.

In the case of `CNC(=O)c1ccc2nc(C)c3nnc(-c4cc(OCC(C)C)ccc4Cl)n3c2c1`, the pIC50 worked out at 9.61.

On to `COc1ccc(Cl)c(-c2nnc3c(C)nc4ccc(C(=O)NCC(C)C)cc4n23)c1`, for which the negative logarithm of the IC50 (pIC50) is reported as 9.42.
